According to ChEMBL document CHEMBL4316604, “Discovery of Isaindigotone Derivatives as Novel Bloom's Syndrome Protein (BLM) Helicase Inhibitors That Disrupt the BLM/DNA Interactions and Regulate the Homologous Recombination Repair” (J Med Chem, 2019):
The source made the active and inactive calls. No cut-off for these calls is given here.

Assays:
[1] = tested on: RecQ-like DNA helicase BLM (Homo sapiens), P54132 [H996A]; assay: Inhibition of His-tagged BLM H996A mutant (unknown origin) binding to DNA assessed as effect on unbound DNA
How it was run: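 Biotinylated forked DNA (50 nM) immobilised on streptavidin plates overnight at 4 °C. BLM or mutant (100 nM final) premixed with serially halved ligand in 3% BSA blocking buffer, ≤1% DMSO, 1 h on ice. Applied to the blocked plate for 1 h at 37 °C. Bound BLM detected with anti-BLM and HRP secondary, TMB, A450; Hill fit.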

[2] = biological target: T1, RecQ-like DNA helicase BLM (Homo sapiens, UniProt P54132); assay: Inhibition of BLM recruitment to DSB sites on chromosomes in human HCT116 cells at 0.5 to 1 uM after 48 hrs by ChIP assay; format: cell-based
How it was run: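 HCT116 cells co-transfected with HRR(−) reporter DSB model (or chromosomal I-SceI DSBs) and I-SceI; after 24 h given 0–2 μM ligand for 24 h. Crosslinked in 1% formaldehyde, chromatin digested by micrococcal nuclease to 0.2–0.5 kb, IP with anti-BLM or anti-RAD51 (IgG control). qPCR at DSB sites, normalised to untreated; triplicate.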

[3] = biological target: T1, RecQ-like DNA helicase BLM; assay: Inhibition of ATP hydrolysis activity of His-tagged BLM (unknown origin) expressed in Escherichia coli BL21 (DE3) at 1 to 10 uM
[4] = tested on: HCT-116; assay: Induction of apoptosis in human HCT116 cells assessed as up-regulation of ATM phosphorylation up to 2 uM after 24 hrs by Western blot analysis
[5] = tested on: HCT-116; assay: Antiproliferative activity against human HCT116 cells after 24 hrs in presence of siRNA by MTT assay; format: functional, cell-based; details: in the assay text read “after 48 hrs” for “after 24 hrs”
How it was run: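 HCT116 cells (5×10^3/well) grown 24 h, then exposed to 0–50 μM test agent; for knockdown, cells pre-treated with 50 nM BLM siRNA for 24 h first.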

[6] = biological target: T2, DNA repair protein RAD51 homolog 1 (Homo sapiens) (UniProt Q06609); assay: Induction of RAD51 (unknown origin) binding to ssDNA up to 1 uM […] by ELISA based DNA exchange activity assay
T2 sequence (whole entry): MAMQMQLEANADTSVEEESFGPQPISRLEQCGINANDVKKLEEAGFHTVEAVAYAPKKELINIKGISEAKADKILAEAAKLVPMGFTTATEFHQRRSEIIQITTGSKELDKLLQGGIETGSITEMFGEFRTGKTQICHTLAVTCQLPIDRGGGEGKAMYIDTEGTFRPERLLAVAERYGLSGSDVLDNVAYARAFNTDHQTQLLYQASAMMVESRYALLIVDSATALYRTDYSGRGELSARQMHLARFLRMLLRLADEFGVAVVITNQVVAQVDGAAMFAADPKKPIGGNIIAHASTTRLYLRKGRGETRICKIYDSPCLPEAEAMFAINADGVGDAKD
How it was run: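 Biotinylated duplex forked DNA (50 nM final) immobilised on streptavidin plates. BLM (10–1000 nM) preincubated 1 h at 37 °C with ligand series, then added with 250 nM RAD51 for 1 h at 37 °C, ELISA format. Bound RAD51 read at 450 nm as RAD51–ssDNA filament level.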

[7] = biological target: T1, RecQ-like DNA helicase BLM; assay: Inhibition of BLM in human HCT116 cells assessed as induction of HRR up-regulation after 24 hrs by GFP-based flow cytometry; format: cell-based
How it was run: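 HCT116 cells (2×10^5) co-transfected with DR-GFP HRR reporter and I-SceI plasmid; 24 h later treated with 0–2 μM ligand (reference 0–50 μM); BLM siRNA knockdown where stated. GFP-positive cells counted by flow cytometry and normalised to untreated; triplicate, mean ± SD.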

T1 sequence (P54132 whole entry): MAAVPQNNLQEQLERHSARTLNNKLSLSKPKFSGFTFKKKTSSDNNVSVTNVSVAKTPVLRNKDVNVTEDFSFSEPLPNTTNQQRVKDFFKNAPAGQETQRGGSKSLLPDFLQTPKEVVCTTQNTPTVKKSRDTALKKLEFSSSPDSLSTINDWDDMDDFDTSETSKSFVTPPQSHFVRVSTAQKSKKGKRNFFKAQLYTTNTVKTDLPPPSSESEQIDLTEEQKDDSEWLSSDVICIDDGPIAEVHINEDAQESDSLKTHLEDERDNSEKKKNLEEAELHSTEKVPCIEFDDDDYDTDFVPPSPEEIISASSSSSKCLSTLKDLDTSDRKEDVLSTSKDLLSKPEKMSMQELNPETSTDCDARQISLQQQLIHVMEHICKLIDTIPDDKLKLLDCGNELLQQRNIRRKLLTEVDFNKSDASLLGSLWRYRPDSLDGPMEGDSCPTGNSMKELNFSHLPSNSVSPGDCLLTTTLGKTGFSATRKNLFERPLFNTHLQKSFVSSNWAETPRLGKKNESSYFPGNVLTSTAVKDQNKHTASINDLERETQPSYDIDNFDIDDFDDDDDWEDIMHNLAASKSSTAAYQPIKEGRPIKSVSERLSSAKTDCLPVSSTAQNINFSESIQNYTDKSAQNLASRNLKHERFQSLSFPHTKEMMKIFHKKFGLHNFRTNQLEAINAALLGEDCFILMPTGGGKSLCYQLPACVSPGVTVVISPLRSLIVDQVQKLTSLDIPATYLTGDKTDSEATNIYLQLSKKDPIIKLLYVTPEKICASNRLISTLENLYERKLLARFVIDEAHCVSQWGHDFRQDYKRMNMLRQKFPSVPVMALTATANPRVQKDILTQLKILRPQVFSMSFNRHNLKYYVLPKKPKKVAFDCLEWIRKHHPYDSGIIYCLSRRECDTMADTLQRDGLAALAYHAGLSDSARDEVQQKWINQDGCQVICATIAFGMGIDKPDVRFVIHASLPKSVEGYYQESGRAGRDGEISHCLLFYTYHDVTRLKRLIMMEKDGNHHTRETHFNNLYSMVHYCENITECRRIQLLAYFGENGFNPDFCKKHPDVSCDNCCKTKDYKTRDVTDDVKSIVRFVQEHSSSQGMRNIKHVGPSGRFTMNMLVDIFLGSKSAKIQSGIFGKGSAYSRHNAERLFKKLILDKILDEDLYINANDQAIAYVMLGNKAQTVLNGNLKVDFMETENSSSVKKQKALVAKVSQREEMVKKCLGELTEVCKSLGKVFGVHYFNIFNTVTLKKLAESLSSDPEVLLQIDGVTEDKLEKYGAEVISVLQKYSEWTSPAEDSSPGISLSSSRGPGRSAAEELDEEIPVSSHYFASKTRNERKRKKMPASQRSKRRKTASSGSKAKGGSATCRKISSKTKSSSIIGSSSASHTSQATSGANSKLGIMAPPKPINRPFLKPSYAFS
Sequence of RecQ-like DNA helicase BLM (Homo sapiens), P54132 [H996A] (P54132 whole entry H996A): as the sequence (P54132 whole entry) above, with H996A counted along it

SMILES: CCN(CC)CCCNc1cc2nc3n(c(=O)c2cc1F)CC/C3=C\c1ccc(C(C)C)cc1
- inhibition [1]: inactive
- inhibition [2]: Active
- inhibition [3]: inactive
- Activity [4]: Active
- Activity [5]: inactive
- Activity [6]: inactive
- inhibition [7]: Dose-dependent effect
